Assay results published in ChEMBL document CHEMBL1148824, “Quinazolinone derivatives as orally available ghrelin receptor antagonists for the treatment of diabetes and obesity” (J Med Chem, 2007).
Values after ≈ are worked out from the molar mass of the structure shown.

Tests used:
Cytochrome P450 2D6 = Cytochrome P450 2D6 (Homo sapiens, UniProt P10635); experiment: Inhibition of CYP2D6; type: ADME
[1] = molecular target: T1, Growth hormone secretagogue receptor type 1 (Homo sapiens, UniProt Q92847); experiment: Agonist activity at human recombinant GHSR1a expressed in HEK293F cells assessed as stimulation of [35S]GTP-gamma-S binding relative to ghrelin; type: functional, cell-based
Procedure, shortened: (§1)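 Functional read-out as GTPγS binding to membranes from HEK293F cells overexpressing recombinant GHS-R1a; values are the mean of at least two replicates.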

[2] = molecular target: T1, Growth hormone secretagogue receptor type 1; experiment: Antagonist activity at human recombinant GHSR1a expressed in HEK293F cells by [35S]GTP-gamma-S binding assay; type: functional, cell-based; procedure, shortened: as §1
[3] = Aqueous solubility at pH 7.2; type: physicochemical
[4] = molecular target: T2, 5-hydroxytryptamine receptor 2C (Homo sapiens, UniProt P28335); experiment: Displacement of […] from 5HT2c receptor
T2 sequence (P28335 whole entry): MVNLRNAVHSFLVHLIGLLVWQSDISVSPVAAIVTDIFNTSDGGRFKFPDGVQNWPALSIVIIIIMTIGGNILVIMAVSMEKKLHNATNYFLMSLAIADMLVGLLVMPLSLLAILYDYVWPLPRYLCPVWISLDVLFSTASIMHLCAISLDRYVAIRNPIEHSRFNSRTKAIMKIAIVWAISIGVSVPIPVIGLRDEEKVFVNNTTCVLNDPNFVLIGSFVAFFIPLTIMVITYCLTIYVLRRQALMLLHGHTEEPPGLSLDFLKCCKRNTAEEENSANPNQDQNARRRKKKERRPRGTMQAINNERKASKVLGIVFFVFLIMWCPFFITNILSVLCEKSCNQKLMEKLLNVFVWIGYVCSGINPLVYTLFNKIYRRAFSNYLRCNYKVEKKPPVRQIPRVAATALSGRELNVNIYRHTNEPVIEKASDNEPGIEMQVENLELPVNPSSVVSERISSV

Ghrelin receptor = Ghrelin receptor (Ovis aries, UniProt Q8MHZ5); experiment: Displacement of [125I]ghrelin from ovine recombinant GHSR1a expressed in HEK293F cells after 6 hrs by scintillation proximity assay; type: cell-based
[5] = Cmax in Wistar rat at 3 mg/kg, po; type: ADME, organism-based; set-up: dose 3 mg/kg, route oral; details: in vivo
Procedure, shortened: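 Wistar rat pharmacokinetic screen; single oral dose of 3 mg/kg in PEG400/methanesulfonic acid (80:20) vehicle; plasma exposure measured.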

[6] = Cmax in po dosed DIO C57BL/6 mouse after 5 hrs; type: ADME, organism-based; set-up: route oral; details: in vivo
Mus musculus = experiment: Increase in food intake in DIO C57BL/6 mouse at 30 mg/kg, after 5 hrs relative to control; type: functional
Brain = experiment: Drug level in po dosed DIO C57BL/6 mouse brain after 5 hrs relative to plasma concentration; type: ADME, organism-based
Rattus norvegicus = experiment: Decrease in blood glucose level in DIO Wistar rat using at 10 mg/kg after 5 hrs by IPGTT test relative to control; type: functional; set-up: scale not given: the % may be the effect or the level left

Chain of Cytochrome P450 2D6 (P10635 whole entry): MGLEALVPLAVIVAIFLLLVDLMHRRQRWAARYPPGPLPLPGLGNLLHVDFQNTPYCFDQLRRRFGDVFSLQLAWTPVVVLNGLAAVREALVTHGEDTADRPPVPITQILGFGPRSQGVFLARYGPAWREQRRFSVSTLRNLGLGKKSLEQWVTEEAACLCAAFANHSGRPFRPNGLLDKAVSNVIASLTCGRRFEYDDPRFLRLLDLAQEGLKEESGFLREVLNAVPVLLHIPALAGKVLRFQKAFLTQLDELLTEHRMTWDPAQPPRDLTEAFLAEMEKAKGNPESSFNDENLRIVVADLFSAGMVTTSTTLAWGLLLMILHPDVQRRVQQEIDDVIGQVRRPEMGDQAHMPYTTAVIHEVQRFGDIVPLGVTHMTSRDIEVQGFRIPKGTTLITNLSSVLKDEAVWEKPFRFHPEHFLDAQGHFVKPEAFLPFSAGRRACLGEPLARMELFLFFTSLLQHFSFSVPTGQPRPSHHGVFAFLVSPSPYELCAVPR
T1 sequence (Q92847 whole entry): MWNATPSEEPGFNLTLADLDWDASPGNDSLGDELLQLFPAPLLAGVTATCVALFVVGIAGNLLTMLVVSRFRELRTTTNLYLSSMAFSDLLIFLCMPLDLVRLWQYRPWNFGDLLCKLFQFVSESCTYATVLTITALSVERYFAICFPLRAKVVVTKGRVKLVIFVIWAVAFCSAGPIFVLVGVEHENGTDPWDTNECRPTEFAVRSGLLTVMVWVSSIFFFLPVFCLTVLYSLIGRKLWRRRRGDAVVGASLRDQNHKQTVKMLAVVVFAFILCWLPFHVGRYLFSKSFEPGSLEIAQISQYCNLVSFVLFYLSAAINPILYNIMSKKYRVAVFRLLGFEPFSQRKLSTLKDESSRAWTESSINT
Chain of Ghrelin receptor (Q8MHZ5 whole entry): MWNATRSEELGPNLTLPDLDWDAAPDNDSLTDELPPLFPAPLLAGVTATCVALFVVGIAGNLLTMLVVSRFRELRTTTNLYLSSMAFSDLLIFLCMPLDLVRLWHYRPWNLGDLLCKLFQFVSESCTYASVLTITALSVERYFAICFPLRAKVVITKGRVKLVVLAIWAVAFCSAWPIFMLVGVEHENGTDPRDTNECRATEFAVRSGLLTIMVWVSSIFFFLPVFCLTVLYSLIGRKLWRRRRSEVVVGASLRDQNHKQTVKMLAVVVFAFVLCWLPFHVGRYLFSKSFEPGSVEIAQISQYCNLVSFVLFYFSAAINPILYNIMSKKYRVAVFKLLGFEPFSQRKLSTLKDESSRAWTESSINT

Row | SMILES | E/Emax [1] | Kb [2] | Ki (Ghrelin receptor) | Cmax [5] | also measured
1 | CC(C)N1CCC[C@H](Cn2cnc3ccc(Oc4ccc(F)cc4)cc3c2=O)C1 | 2% | 0.045 µM | 0.018 µM |  | IC50 (Cytochrome P450 2D6): 21 µM; solubility [3]: 450 µM (≈ 178 µg/mL); Ki [4]: > 1 µM
2 | COCCN1CCCC(Cn2c(-c3ccccc3C)nc3ccc(-c4ccc(Cl)cc4)cc3c2=O)C1 (configuration not stated) | -20% | 0.0064 µM | 0.004 µM | 140 nM | 
3 | Cc1nc2ccc(-c3ccc(Cl)cc3)cc2c(=O)n1C[C@H]1CCCN(C(C)C)C1 | 0% |  | 0.11 µM |  | IC50 (Cytochrome P450 2D6): 9.6 µM; solubility [3]: 125 µM (≈ 51.2 µg/mL); Ki [4]: > 1 µM
4 | Cc1ccccc1-c1nc2ccc(Oc3ccc(F)cc3)cc2c(=O)n1C[C@H]1CCCN(C(C)C)C1 (stereo in doubt; (S)-35) |  |  | 0.0009 µM |  | 
5 | CCN1CCC[C@H](Cn2c(C(C)C)nc3ccc(-c4ccc(F)cc4)cc3c2=O)C1 |  |  | 0.04 µM |  | 
6 | CCN1CCC[C@@H](Cn2c(-c3ccccc3C)nc3ccc(-c4ccc(Cl)cc4)cc3c2=O)C1 | 10% | 0.25 µM | 0.071 µM |  | 
7 | CCN1CCCC(Cn2c(-c3ccccc3C)nc3ccc(-c4ccc(Cl)cc4)cc3c2=O)C1 (configuration not stated) [listing 2 of 2 here] |  |  | 0.0018 µM | 120 nM | 
8 | CCN1CCC[C@H](Cn2c(-c3ccccc3C)nc3ccc(OC(F)(F)F)cc3c2=O)C1 |  |  | 0.016 µM |  | 

More lines, main results first:

Row | E/Emax [1] | Kb [2] | Ki (Ghrelin receptor) | Cmax [5] | SMILES | also measured
9 | -5% | 0.0076 µM | 0.004 µM | 210 nM | CC(C)c1nc2ccc(Oc3ccc(F)cc3)cc2c(=O)n1C[C@H]1CCCN(C(C)C)C1 | IC50 (Cytochrome P450 2D6): 7.2 µM; solubility [3]: 100 µM (≈ 43.8 µg/mL); Ki [4]: > 1 µM
10 |  |  | 0.016 µM |  | CCN1CCC[C@H](Cn2c(-c3ccc(C(F)(F)F)cc3)nc3ccc(-c4ccc(Cl)cc4)cc3c2=O)C1 | 
11 |  |  | 0.44 µM | 200 nM | CC(C)N1CCC[C@H](Cn2cnc3ccc(-c4ccc(Cl)cc4)cc3c2=O)C1 | IC50 (Cytochrome P450 2D6): 0.2 µM; Ki [4]: > 1 µM
12 | 23% | 0.00097 µM | 0.00047 µM | 310 nM | Cc1ccccc1-c1nc2ccc(Oc3ccc(F)cc3)cc2c(=O)n1CC1CCCN(C(C)C)C1 (configuration not stated) | 
13 | -9% | 0.014 µM | 0.016 µM | 100 nM | Cc1ccccc1-c1nc2ccc(-c3ccc(Cl)cc3)cc2c(=O)n1CC1CCCN(CCF)C1 (configuration not stated) | 
14 |  |  | 0.047 µM |  | Cc1ccccc1-c1nc2ccc(Oc3ccc(F)cc3)cc2c(=O)n1C[C@@H]1CCCN(C(C)C)C1 | 
15 | 12% | 0.0032 µM |  |  | CCN1CCCC(Cn2c(-c3ccccc3C)nc3ccc(-c4ccc(Cl)cc4)cc3c2=O)C1 (configuration not stated) [listing 1 of 2 here] | 
16 | -20% | 0.0027 µM | 0.0025 µM | 220 nM | Cc1ccccc1-c1nc2ccc(-c3ccc(Cl)cc3)cc2c(=O)n1CC1CCCN(C2CCC2)C1 (configuration not stated) | 
17 | 12% | 0.013 µM | 0.007 µM | 20 nM | Cc1ccccc1-c1nc2ccc(-c3ccc(Cl)cc3)cc2c(=O)n1CC1CCCNC1 (configuration not stated) | 
18 | 0% | 0.0028 µM | 0.0017 µM | 120 nM | CCN1CCC[C@H](Cn2c(-c3ccccc3C)nc3ccc(-c4ccc(Cl)cc4)cc3c2=O)C1 | Cmax [6]: 2200 nM; IC50 (Cytochrome P450 2D6): 6.1 µM; Activity (Mus musculus): -17%; Drug uptake (Brain): 22%; Activity (Rattus norvegicus): -13%; solubility [3]: 80 µM (≈ 37.8 µg/mL); Ki [4]: 0.12 µM
19 |  |  | 0.036 µM |  | CCCCN(C)c1ccc2nc(-c3ccccc3OC)n(CC3CCCNC3)c(=O)c2c1 (configuration not stated) | 
20 |  |  | 0.127 µM |  | CC(C)c1nc2ccc(-c3ccccc3Cl)cc2c(=O)n1C[C@H]1CCCN(C(C)C)C1 | 
